# Reference: ChEMBL document CHEMBL1687926, “14-Aminocamptothecins: their synthesis, preclinical activity, and potential use for cancer treatment” (J Med Chem, 2011)
# Values joined by “and” are separate entries in the source; they are usually repeats but may differ in a detail not shown here. Equal values may be shown once.
# Experiments:
# NCI-H460 [1] = experiment: Cytotoxicity against human H460 cells after 72 hrs by alamar blue assay; format: functional, cell-based; settings: Homo sapiens, NCI-H460, 72 h
# Outline: (§1)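 Cells seeded at 4 × 10³ per well and grown 24 h. Compounds dissolved in DMSO and diluted in medium to final concentrations, then incubated 72 h at 37 °C, 5% CO₂. Viable cells read by AlamarBlue; IC₅₀ taken as the concentration giving 50% growth inhibition.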
# [2] = Cytotoxicity against human bone marrow cell by CFU-GM assay; format: cell-based; settings: for IC50: Homo sapiens, Bone marrow cell; for IC90: human, bone marrow cells
# [3] = Cytotoxicity against mouse bone marrow cell by CFU-GM assay; format: cell-based
# Outline: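 CFU-GM colony assay on normal human bone marrow (thawed) or mouse femoral marrow (freshly extracted). Human colonies scored after 16-18 days. IC₅₀ taken from triplicate assays.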
# [4] = Ratio of IC50 for mouse bone marrow cell to IC50 for human bone marrow cell; format: cell-based; settings: bone marrow cells
# Outline: (§2)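 CFU-GM colony assay in triplicate at 2 × 10⁴ cells per culture, using thawed normal human bone marrow or fresh mouse femoral marrow. Colonies were scored after 16-18 days. The IC50 or IC90 from each species gave the mouse/human ratio.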
# [5] = Ratio of IC90 for mouse bone marrow cell to IC90 for human bone marrow cell; format: ADME, cell-based; settings: bone marrow cells; outline: as §2
# PC-3 [6] = experiment: Cytotoxicity against human PC3 cells after 72 hrs by alamar blue assay; format: functional, cell-based; settings: PC-3, 72 h; outline: as §1
# HT-29 [7] = experiment: Cytotoxicity against human HT-29 cells after 72 hrs by alamar blue assay; format: functional, cell-based; settings: HT-29, 72 h; outline: as §1
# NCI-H460 [8] = experiment: Cytotoxicity against human H460 cells after 72 hrs by alamar blue assay in presence of 40 mg/ml HSA; format: functional, cell-based; settings: NCI-H460, 72 h
# Outline: (§3)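 H460 cells seeded at 4 × 10³ per well and grown 24 h. Compounds then cocultured with cells for 72 h at 37 °C, with or without 40 mg/mL human serum albumin. Viability read by AlamarBlue; IC₅₀ = 50% growth inhibition. Ratio compares the IC₅₀ with HSA to the IC₅₀ without.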
# NCI-H460 [9] = experiment: Ratio IC50 for human H460 cells after 72 hrs in presence of 40 mg/ml HSA to IC50 for human H460 cells after 72 hrs; format: functional; outline: as §3
# [10] = Cytotoxicity against human MESSA cells after 72 hrs by alamar blue assay; format: functional, cell-based; settings: MES-SA; outline: as §1
# [11] = Cytotoxicity against human MES-SA/Dx5 cells overexpressing MDR1 after 72 hrs by alamar blue assay; format: functional, cell-based; settings: MES-SA/Dx5, 72 h; outline: as §1
# NCI-H69 = experiment: Cytotoxicity against human H69 cells after 72 hrs by alamar blue assay; format: functional, cell-based; settings: NCI-H69, 72 h; outline: as §1
# [12] = Resistance ratio of IC50 for human MES-SA/Dx5 cells overexpressing MDR1 after 72 hrs to IC50 for human MESSA cells after 72 hrs; format: functional
# Outline: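 Cytotoxicity compared in MDR1-overexpressing lines and their parental wild-type lines. 72 h exposure at 37 °C, viability by AlamarBlue, IC₅₀ at 50% growth inhibition. Resistance ratio = IC₅₀ in overexpressing line / IC₅₀ in parental line.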
# H69AR = experiment: Cytotoxicity against human H69AR cells overexpressing MRP1 after 72 hrs by alamar blue assay
# [13] = Resistance ratio of IC50 for human H69AR cells overexpressing MRP1 after 72 hrs s to IC50 for human H69 cells after 72 hrs
# SK-MEL-2 = experiment: Cytotoxicity against human SK-MEL-2 cells after 72 hrs by alamar blue assay; format: functional, cell-based; settings: SK-MEL-2, 72 h; outline: as §1
# A-375 = experiment: Cytotoxicity against human A375 cells after 72 hrs by alamar blue assay; format: functional, cell-based; settings: A-375, 72 h; outline: as §1
# Malme-3M = experiment: Cytotoxicity against human MALME-3M cells after 72 hrs by alamar blue assay; format: functional, cell-based; outline: as §1
# DU-145 = experiment: Cytotoxicity against human DU145 cells after 72 hrs by alamar blue assay; format: functional, cell-based; settings: DU-145, 72 h; outline: as §1
# LNCaP = experiment: Cytotoxicity against human LNCAP cells after 72 hrs by alamar blue assay; format: functional, cell-based; outline: as §1
# IGROV-1 = experiment: Cytotoxicity against human IGROV1 cells after 72 hrs by alamar blue assay; format: functional, cell-based; settings: IGROV-1, 72 h; outline: as §1
# NCI-H460 [14] = experiment: Antitumor activity against human H460 cells xenografted in nu/nu mouse assessed as tumor growth inhibition at 2 mg/kg, po QD for 5 days followed by 2days without treatment for 2 weeks; format: functional; set-up: scale not given: the % may be the effect or the level left
# Outline: (§4)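 Nude mice (nu/nu), females, or males for the prostate model, 4-6 weeks old, implanted sc in the flank with tumor cells (H460 at 1 × 10⁶). Groups of 10 were randomized at 100-150 mm³. Dosing was oral gavage in 5% DMSO/5% Tween 80/1% CMC in water, QD 5 days on/2 off per cycle, for 2 cycles (H460, PC-3) or 4 cycles (HT29). Tumor volume (length × width²/2) and body weight were measured twice weekly.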
# NCI-H460 [15] = experiment: Antitumor activity against human H460 cells xenografted in nu/nu mouse assessed as tumor growth delay at 2 mg/kg, po QD for 5 days followed by 2days without treatment for 2 weeks; format: functional; outline: as §4
# PC-3 [16] = experiment: Antitumor activity against human PC3 cells xenografted in nu/nu mouse assessed as tumor growth inhibition at 2 mg/kg, po QD for 5 days followed by 2days without treatment for 2 weeks; format: functional; set-up: scale not given: the % may be the effect or the level left; outline: as §4
# PC-3 [17] = experiment: Antitumor activity against human PC3 cells xenografted in nu/nu mouse assessed as tumor growth delay at 2 mg/kg, po QD for 5 days followed by 2days without treatment for 2 weeks; format: functional; outline: as §4
# Mus musculus [18] = experiment: Toxicity in nu/nu mouse assessed as body weight loss at 2 mg/kg, po QD for 5 days followed by 2 days without treatment for 2 weeks; format: organism-based; set-up: dose 2 mg/kg, route oral; settings: in vivo; outline: as §4
# Mus musculus [19] = experiment: Toxicity in nu/nu mouse assessed as body weight loss at 2 mg/kg, po QD for 5 days followed by 4 days without treatment for 2 weeks; format: organism-based; set-up: dose 2 mg/kg, route oral; settings: in vivo
# HT-29 [20] = experiment: Antitumor activity against human HT-29 cells xenografted in nu/nu mouse assessed as tumor growth delay at 2 mg/kg, po QD for 5 days
# HT-29 [21] = experiment: Antitumor activity against human HT-29 cells xenografted in nu/nu mouse assessed as tumor growth inhibition at 2 mg/kg, po QD for 5 days; set-up: scale not given: the % may be the effect or the level left
SMILES,IC50 (NCI-H460 [1]),IC50 [2],IC90 [2],IC50 [3],selectivity ratio [4],selectivity ratio [5],IC50 (PC-3 [6]),IC50 (HT-29 [7]),IC50 (NCI-H460 [8]),Ratio (NCI-H460 [9]),IC50 [10],IC50 [11],IC50 (NCI-H69),Ratio [12],IC50 (H69AR),Ratio [13],IC50 (SK-MEL-2),IC50 (A-375),IC50 (Malme-3M),IC50 (DU-145),other results
CCc1c2c(nc3ccccc13)-c1c3c(c(CO)c(=O)n1C2)[C@@](O)(CC)C(=O)N3,> 10000 nM,–,–,–,–,–,–,–,–,–,–,–,–,–,–,–,–,–,–,–,–
CC[C@@]1(O)C(=O)OCc2c1cc1n(c2=O)Cc2cc3c(N)cccc3nc2-1 [9-AMINOCAMPTOTHECIN],–,1 nM,8 nM,90 nM,75,88,–,–,–,–,–,–,–,–,–,–,–,–,–,–,–
CC[C@@]1(O)C(=O)OCc2c1cc1n(c2=O)Cc2cc3ccccc3nc2-1 [CAMPTOTHECIN],13 nM,–,–,–,–,–,12 nM,260 nM,> 1000 nM,>77,57 nM,52 nM,1 nM,1,> 300 nM,>250,–,–,–,–,–
CCc1c2c(nc3ccc(OC(=O)N4CCC(N5CCCCC5)CC4)cc13)-c1cc3c(c(=O)n1C2)COC(=O)[C@]3(O)CC [IRINOTECAN],15 nM,1 nM,8 nM,110 nM,85,100,4 nM,220 nM,27 nM,2,10 nM,22 nM,22 nM,2,250 nM,11,100 nM,4 nM,200 nM,200 nM,IC50 (LNCaP): 9 nM; IC50 (IGROV-1): 30 nM
CC[C@@]1(O)C(=O)OCc2c1cc1n(c2=O)Cc2cc3c(CN(C)C)c(O)ccc3nc2-1 [TOPOTECAN],45 nM,8 nM,50 nM,130 nM,16,14,45 nM,> 1000 nM,110 nM,2,4 nM,33 nM,6 nM,8,> 300 nM,>47,140 nM,13 nM,1000 nM,1000 nM,IC50 (LNCaP): 9 nM; IC50 (IGROV-1): 160 nM; Activity (NCI-H460 [14]): 46%; Time (NCI-H460 [15]): 5 days; Activity (PC-3 [16]): 79%; Time (PC-3 [17]): 21 days; Activity (Mus musculus [18]): 9%; Activity (Mus musculus [19]): 0% and 1%; Time (HT-29 [20]): 16 days; Activity (HT-29 [21]): 70%
